{"data": "Published values of several laboratories", "target": "Beta-adrenergic receptor kinase 1 (GRK2, Homo sapiens, UniProt P25098)", "Sequence (P25098 1-689, as in one of the studies)": "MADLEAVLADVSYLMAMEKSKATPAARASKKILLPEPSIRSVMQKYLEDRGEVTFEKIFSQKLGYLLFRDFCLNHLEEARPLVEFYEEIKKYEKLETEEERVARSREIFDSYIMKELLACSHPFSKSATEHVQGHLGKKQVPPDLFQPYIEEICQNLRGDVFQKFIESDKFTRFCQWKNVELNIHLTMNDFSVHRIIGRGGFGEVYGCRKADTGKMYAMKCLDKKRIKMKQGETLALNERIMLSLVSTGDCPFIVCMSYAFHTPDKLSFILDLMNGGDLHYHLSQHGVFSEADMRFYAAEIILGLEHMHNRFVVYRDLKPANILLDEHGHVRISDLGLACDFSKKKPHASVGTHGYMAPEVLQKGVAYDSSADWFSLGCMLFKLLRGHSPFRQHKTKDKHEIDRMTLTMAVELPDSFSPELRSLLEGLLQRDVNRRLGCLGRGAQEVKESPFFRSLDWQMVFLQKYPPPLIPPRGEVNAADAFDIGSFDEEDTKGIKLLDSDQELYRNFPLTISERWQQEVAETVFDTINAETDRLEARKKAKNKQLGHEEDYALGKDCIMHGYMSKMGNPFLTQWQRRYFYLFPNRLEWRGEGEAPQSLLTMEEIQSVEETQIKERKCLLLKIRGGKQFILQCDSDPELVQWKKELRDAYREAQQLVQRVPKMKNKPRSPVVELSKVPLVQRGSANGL"}
{"SMILES": "Cc1cnn2ncc(-c3ccnc(N(C)C)n3)c2c1", "observed": "binding", "tested at": "1 µM", "remaining binding": "50%"}
{"SMILES": "Cc1nc(Cc2cccc(C(F)(F)F)c2)sc1-c1ccc(C(N)=O)nc1", "observed": "cell-free assay", "technique": "competition with immobilised ligand", "tested at": "1 µM", "remaining binding": "100%"}
{"SMILES": "c1cncc(-c2cccc(Nc3nccc(NC4CCCCC4)n3)c2)c1", "observed": "binding", "technique": "competition with immobilised ligand", "tested at": "10 µM", "remaining binding": "100%"}
{"SMILES": "O=C(NCCCN1CCOCC1)c1ccc(Nc2nccc(-c3cc4ccccc4s3)n2)cc1", "observed": "binding", "technique": "competition with immobilised ligand", "tested at": "1 µM", "remaining binding": "65%"}
{"SMILES": "O=C(Nc1c[nH]nc1C(=O)NC1CCNCC1)c1cc(F)cc(F)c1", "observed": "binding", "technique": "competition with immobilised ligand", "tested at": "1 µM", "remaining binding": "100%"}
{"SMILES": "CN(CCCC(F)(F)F)c1nccc(-c2cnn3ncccc23)n1", "observed": "binding", "technique": "competition with immobilised ligand", "tested at": "1 µM", "remaining binding": "61%"}
{"SMILES": "Cc1c(C(=O)O)cc(-c2ccc(C3CCNCC3)cc2)c2ccc(-c3ccc(C(F)(F)F)cc3)cc12", "observed": "binding", "technique": "competition with immobilised ligand", "tested at": "1 µM", "remaining binding": "100%"}
{"SMILES": "O=C(c1ccc(Nc2nccc(-c3cc4ccccc4s3)n2)cc1)N1CCC(N2CCCC2)CC1", "observed": "binding", "technique": "competition with immobilised ligand", "tested at": "1 µM", "remaining binding": "100%"}
{"SMILES": "C[C@@H]1CCN(c2nccc(-c3cnn4ncccc34)n2)C1", "observed": "binding", "technique": "competition with immobilised ligand", "tested at": "1 µM", "remaining binding": "57%"}
{"SMILES": "Cc1c(NC(=O)c2cc(C(N)=O)nc3cc(F)ccc23)c(C(F)(F)F)nn1Cc1ccc(C(C)(C)C)cc1", "observed": "cell-free assay", "technique": "competition with immobilised ligand", "tested at": "1 µM", "remaining binding": "100%"}
{"SMILES": "Nc1ncc2c(n1)-c1c([nH]c3ccc(C#CC4CC4)cc13)CCCC2", "observed": "binding", "technique": "competition with immobilised ligand", "tested at": "1 µM", "remaining binding": "87%"}
{"SMILES": "Nc1cnc(N2CCc3cc(S(=O)(=O)Nc4c(F)cc(Cl)cc4F)cc(N4CCCC4=O)c32)nc1", "observed": "cell-free assay", "technique": "competition with immobilised ligand", "tested at": "1 µM", "remaining binding": "100%"}
{"SMILES": "COc1cnc(Nc2cccc(S(N)(=O)=O)c2)nc1N1CCN(c2ccccc2)C(=O)C1", "observed": "binding", "technique": "competition with immobilised ligand", "tested at": "1 µM", "remaining binding": "68%"}
{"SMILES": "CNCc1ccccc1-c1csc([C@@H](C)Nc2nc(C)nc3cc(OC)c(OC)cc23)c1", "observed": "cell-free assay", "technique": "competition with immobilised ligand", "tested at": "1 µM", "remaining binding": "86%"}
{"SMILES": "CN(C)c1nccc(-c2cnn3ncccc23)n1", "observed": "binding", "technique": "competition with immobilised ligand", "tested at": "1 µM", "remaining binding": "74%"}
{"SMILES": "COc1cnc(Nc2cccc(S(N)(=O)=O)c2)nc1N1CCN(c2ccccc2)CC1", "observed": "binding", "technique": "competition with immobilised ligand", "tested at": "1 µM", "remaining binding": "88%"}
{"SMILES": "c1cnn2ncc(-c3ccnc(N4CCC45COC5)n3)c2c1", "observed": "binding", "technique": "competition with immobilised ligand", "tested at": "1 µM", "remaining binding": "48%"}
{"SMILES": "CCCCN(CCCC)C(=O)CN1C[C@H](c2cc(OC)c3c(c2)OCO3)[C@@H](C(=O)O)[C@@H]1CC(C)(C)CCC", "observed": "cell-free assay", "technique": "competition with immobilised ligand", "tested at": "1 µM", "remaining binding": "71.8%"}
{"SMILES": "F[C@@H]1CCN(c2nccc(-c3cnn4ncccc34)n2)C1", "observed": "binding", "tested at": "1 µM", "remaining binding": "54%"}
{"SMILES": "O=C(NCCCN1CCOCC1)c1ccc(Nc2ncc(Cl)c(-c3ccc(Cl)s3)n2)cc1", "observed": "binding", "technique": "competition with immobilised ligand", "tested at": "1 µM", "remaining binding": "91%"}
